The target of assay [1] is T1, Cysteinyl leukotriene receptor 1 (Cavia porcellus, UniProt Q2NNR5).
T1 sequence (Q2NNR5 whole entry): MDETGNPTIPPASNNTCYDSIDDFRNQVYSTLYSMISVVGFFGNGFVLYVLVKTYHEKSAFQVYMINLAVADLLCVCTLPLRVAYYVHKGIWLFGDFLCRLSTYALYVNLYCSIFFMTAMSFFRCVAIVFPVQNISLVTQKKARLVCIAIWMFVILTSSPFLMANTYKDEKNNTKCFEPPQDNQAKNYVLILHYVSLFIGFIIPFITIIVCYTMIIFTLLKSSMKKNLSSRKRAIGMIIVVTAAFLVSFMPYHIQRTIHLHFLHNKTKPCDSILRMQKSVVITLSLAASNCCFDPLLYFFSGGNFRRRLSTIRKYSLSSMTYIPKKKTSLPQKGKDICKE
Briefly: (§1) In vitro inhibition of [3H]LTD4 binding to guinea pig lung membranes. It counts as tissue-based, Membrane.

In another assay the test system is Cavia porcellus. As to the kind of experiment: Compound was evaluated in vivo for its effective dose against bronchoconstriction induced by LTD4 (0.2 ug/kg, iv) in anesthetized guinea pigs followed by id administration. It counts as functional. The essentials:
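Anesthetized guinea pigs were dosed once intraduodenally and challenged with LTD4 (0.2 μg/kg iv) 10, 30 and 50 min later. The effective dose is the minimum id dose giving over 50% inhibition of bronchoconstriction within 50 min. The number of experiments is reported with each value.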

Assay [2] concerns Rattus norvegicus. Briefly: Compound was evaluated in vivo for inhibition of dyspnea induced by a 5 min aerosol of ovalbumin in 6 hyperreactive rats for each of three doses. The class given is functional. The method, boiled down:
(§2)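 Oral dosing in hyperreactive rats. Dyspnea was provoked by a 5 min ovalbumin aerosol. Six rats were used at each of three doses. The ED50 was derived from the percent inhibition of dyspnea across those doses.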

In assay [3] the test system is Rattus norvegicus. As to the kind of experiment: Compound was evaluated in vivo for inhibition of dyspnea induced by a 5 min aerosol of ovalbumin in 6 hyperreactive rats at dose of 0.5 mg/Kg. It counts as functional. The method, boiled down:
(§3)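 Oral single-dose test in hyperreactive rats, six animals, with dyspnea provoked by a 5 min ovalbumin aerosol. The value is the percent inhibition of dyspnea at the one stated dose.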

Assay [4] addresses T2, Cysteinyl leukotriene receptor 1 (Cavia porcellus) (UniProt Q2NNR5).
T2 sequence (whole entry): T1 sequence (Q2NNR5 whole entry)
Briefly: In vitro inhibition of [3H]LTD4 binding to guinea pig lung membranes at 1 uM. The class given is functional, tissue-based. The following applies: Membrane.

Assay [5] relates to Rattus norvegicus. Briefly: Compound was evaluated in vivo for inhibition of dyspnea induced by a 5 min aerosol of ovalbumin in six hyperactive rats for each of three doses. It counts as functional. The essentials: as §2
Assay [6] has as its target T1, Cysteinyl leukotriene receptor 1. Described as §1. It counts as functional, tissue-based, Membrane.
The subject of assay [7] is Rattus norvegicus. Briefly: Compound was evaluated in vivo for inhibition of dyspnea induced by a 5 min aerosol of ovalbumin in 6 hyperreactive rats at dose of 1.5 mg/Kg. The class given is functional. The essentials: as §3

Some results are limits rather than exact numbers.

In the case of `C(=C\c1ccc2ccccc2n1)/c1cccnc1`, the IC50 (as a rule, the concentration needed to halve the response being measured) in assay [1] worked out at 6 µM. In the assay on Cavia porcellus, `CCOC(=O)CCCOc1cccc(/C=C/c2ccc3ccccc3n2)c1` came in with an Effective dose of 5 mg/kg. In addition, the ED50 (in general, the dose at which the effect has come halfway, by size or by number of responders) with Rattus norvegicus [2] came out at 1.5 mg/kg. As for `CN(C)CCSC(SCCC(=O)O)c1cccc(/C=C/c2ccc3ccc(Cl)cc3n2)c1` (stereo unspecified), the half-inhibitory concentration (IC50) in assay [1] was 0.06 µM. `O=C([O-])CCCOc1cccc(/C=C/c2ccc3cc(Cl)c(Cl)cc3n2)c1.[Na+]` yielded an Effective dose in the assay with Cavia porcellus of 1 mg/kg. This compound yielded a 50% effective dose (ED50) in the assay on Rattus norvegicus [2] of 0.5 mg/kg. In the case of `O=C([O-])CCCOc1cccc(/C=C/c2ccc3ccc(Cl)cc3n2)c1.[Na+]`, 0.5 mg/kg produced 41% inhibition in vivo in the assay on Rattus norvegicus [3]. In addition, the Effective dose with Cavia porcellus came to 2.5 mg/kg. Compound `CN(C)C(=O)CCSC(SCCC(=O)O)c1cccc(/C=C/c2ccc3ccc(Cl)cc3n2)c1` (stereo unspecified) [MK-571] had an IC50 in assay [1] of 0.0008 µM. This compound displayed an Effective dose with Cavia porcellus of 0.1 mg/kg. The same compound came in with an ED50 in the assay with Rattus norvegicus [2] of 0.07 mg/kg.

`O=C(O)CCSC(SCCC(=O)O)c1cccc(OCc2ccc3ccc(Cl)cc3n2)c1` came in with a 50% inhibitory concentration (IC50) in assay [1] of 0.0136 µM. This lies in the double-digit nanomolar range.

As to `CN(C)C(=O)CCSC(SCCC(=O)O)c1cccc(SCc2ccc3ccc(Cl)cc3n2)c1` (stereo unspecified), the half-inhibitory concentration (IC50) in assay [1] came out at 0.089 µM. `O=C(O)CCSC(SCCC(=O)O)c1cccc(CCc2ccc3ccc(Cl)cc3n2)c1` returned an IC50 in assay [1] of 0.057 µM. In assay [1], `NC(=O)CCSC(SCCC(=O)O)c1cccc(/C=C/c2ccc3ccc(Cl)cc3n2)c1` (stereo unspecified) returned an IC50 of 0.0003 µM. In the assay on Cavia porcellus, this compound had an Effective dose of 0.5 mg/kg.

`CCCC/C=C/c1ccc2nc(/C=C/c3cccc(OCC(=O)OC)c3)ccc2c1`: in assay [4], the inhibition (as a rule, the change of the read-out against control, counted positive when it falls) was 12%.

On to `O=C(O)CCSC(SCCC(=O)O)c1cccc(/C=C/c2ccc3ccc(Cl)cc3n2)c1`, for which the Effective dose in the assay with Cavia porcellus was determined as 0.5 mg/kg. In the assay on Rattus norvegicus [2], this compound showed a median effective dose (ED50) of 0.1 mg/kg.

Regarding `O=C(O)CCSC(SCCC(=O)N1CCOCC1)c1cccc(/C=C/c2ccc3ccc(Cl)cc3n2)c1` (stereo unspecified), the Inhibition (in general, the drop in the measured response relative to a control, in per cent) in the assay on Rattus norvegicus [5] worked out at 43%. In addition, in assay [1], the IC50 was found to be 0.0022 µM. The Effective dose in the assay with Rattus norvegicus [2] was 0.15 mg/kg. With `CC(Oc1cccc(Sc2ccc3ccc(Cl)cc3n2)c1)C(=O)O` (stereo unspecified), the inhibition in assay [4] is 24%. In the assay with Cavia porcellus, `COC(=O)COc1cccc(/C=C/c2ccc3ccccc3n2)c1` had an Effective dose of 10 mg/kg. In the assay with Rattus norvegicus [2], this compound registered a 50% effective dose (ED50) of 2 mg/kg. The compound `O=C(O)CCSC(SCCC(=O)O)c1cccc(NC(=O)c2ccc3ccccc3n2)c1` had a 50% inhibitory concentration (IC50) in assay [1] of 0.44 µM. This lies in the sub-micromolar range. `C(=C\c1ccc2ccccc2n1)/c1ccncc1`: the IC50 in assay [1] is 3.3 µM.

Take `C(=C\c1ccc2ccccc2n1)/c1ccccc1`: the IC50 in assay [1] worked out at 6 µM.

`COC(=O)COc1cccc(/C=C/c2ccc3cc(C)ccc3n2)c1` showed a half-maximal inhibitory concentration (IC50) in assay [6] of 0.93 µM. Besides, the Effective dose with Cavia porcellus is more than 10 mg/kg. The compound `O=C(O)CCCOc1cccc(/C=C/c2ccc3ccccc3c2)c1` came in with an inhibition in assay [4] of 11%. Compound `O=C(O)CCSC(SCCC(=O)O)c1cccc(CCCc2ccc3ccc(Cl)cc3n2)c1` gave a half-inhibitory concentration (IC50) in assay [1] of 0.25 µM. Take `O=C([O-])CCCOc1cccc(/C=C/c2ccc3cc(Cl)ccc3n2)c1.[Na+]`: the inhibition in vivo (in general, the percentage by which the read-out fell short of the control) at 1.5 mg/kg in the assay on Rattus norvegicus [7] is 40%. The compound also had an Effective dose in the assay with Cavia porcellus of 5 mg/kg. For the compound `O=C([O-])CCCOc1cccc(/C=C/c2ccc3c(Cl)cccc3n2)c1.[Na+]`, the Effective dose in the assay on Cavia porcellus was more than 5 mg/kg. `O=C(O)CCSC(SCCC(=O)O)c1cccc(C2CC2c2ccc3ccc(Cl)cc3n2)c1` (stereo unspecified): the concentration for half-maximal inhibition (IC50) in assay [1] was determined as 0.032 µM.

These data come from ChEMBL document CHEMBL1126280, “Development of a novel series of styrylquinoline compounds as high-affinity leukotriene D4 receptor antagonists: synthetic and structure-activity studies leading to the discovery of (+-)-3-[[[3-[2-(7-chloro-2-quinolinyl)-(E)-ethenyl]phenyl][[3- (dimethylamino)-3-oxopropyl]thio]methyl]thio]propionic …” (J Med Chem, 1992).
